Lung fibro prol = blocks proliferation of human lung fibroblasts. LL 47 human lung fibroblast viability, ATP luminescence; active compounds read low. viability, % at 10 µM. 85,000 compounds, 1.1% hits;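 active means viability at or below 50% in the single dose screen; inactive means viability above 50%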;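 further: compound exposure lasted 72 h before the ATP readout; 100% = median luminescence of untreated cell-only wells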
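Material: human lung fibroblast line LL 47, low passage; Evaluation: viability percentage against median untreated-cell control; Buffer or medium: 15% FBS in IMEM; Incubation: 72 h compound exposure at 37 °C after overnight plating; Dosing: 0.1% DMSO in all compound wells; Measured by: CellTiter-Glo luminescence.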
E coli WT exp = growth inhibitors of E. coli BW25113 wild type; growth inhibition, % at 100 µM; OD600 absorbance; 98,000 compounds, 0.15% hits;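 active means growth inhibition above about 50% at one test dose, limit read from the data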;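 further: growth measured after 20 h incubation at 37 °C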
H69AR inhibit = blocks growth of human H69AR lung tumor cells | H69AR lung tumor viability, ATP luminescence, 72 h; active compounds read low | viability, % at 10 µM | 85,000 compounds, 6% hits | AID 598;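 active means viability at or below 40%; inactive means viability above 40%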;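 further: multidrug resistant small cell line overexpressing MRP-1 efflux transporter; 100% = mean luminescence of untreated control wells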
Ecoli tolC = E. coli tolC mutant growth inhibition; E. coli BW25113 tolC mutant growth, OD615; 65,000 compounds, 2.2% hits; growth inhibition, % at 10 µM (by protocol); AID 573;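 active means growth inhibition at or above a cutoff equal to the mean over every tested compound plus 3 SD, cut at about 60% in these data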;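 further: growth measured after 20 h incubation at 37 °C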
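Assay system: tolC-deleted E. coli BW25113. Medium: kanamycin-containing LB broth (50 µg/mL). Dosing: 10 µM final, single dose. Timing: bacterial growth with compound for 20 h at 37 °C. Detection: A615 absorbance measurement. Read-out basis: growth inhibition in percent.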
Jurkat tox 60K = reduces viability or proliferation of Jurkat cells | Jurkat E6.1 viability, ATP luminescence, 48 h | inhibition, % at 4 µM | 56,000 compounds, 1.2% hits | AID 463;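 active means inhibition above the mean inhibition of all tested compounds plus 3 SD, cut at about 28% in these data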
HUVEC prolif 384 = human endothelial cell proliferation inhibition. HUVEC proliferation, CellTiter-Glo luminescence, 72 h; active compounds read low. viability, % at 10 µM (by protocol). 86,000 compounds, 1.1% hits;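 active means viability at or below 30%; inactive means viability above 30%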;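 further: 100% = median luminescence of DMSO-only cell control wells on each plate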
Starred values were filed as active, the others as inactive; . = no result shown. Sampled rows, rich in hits. Any-hit rate of the full collection: about 6.4%.

SMILES	Lung fibro prol	E coli WT exp	H69AR inhibit	Ecoli tolC	Jurkat tox 60K	HUVEC prolif 384
Cc1ccc(N(C)C(=O)N2CCN(c3ccccn3)CC2)cc1	95	6	97	7	4	94
O=C(Nc1ccc(S(=O)(=O)N2CCOCC2)cc1)c1ccco1	89	-1	84	-15	0	87
COCCCNC(=O)CCS(=O)(=O)Cc1ccc(C)cc1	.	-2	.	-9	0	.
CNC(=O)CSc1nnc(-c2ccco2)n1-c1ccc(C)cc1	98	.	98	.	.	97
Cc1cc(C)cc(-n2c(SCC(=O)NCc3ccco3)nc3ccccc3c2=O)c1	91	-8	66	.	.	78
COC(=O)c1cc(N2C(=O)C3C(C2=O)C2(C)C=CC3(C)O2)ccc1Cl (stereo not drawn)	58	-2	0.7*	-6	10	61
COc1cc(C2C(C#N)=C(N)Oc3cc(O)ccc32)cc2c1OCO2 (stereo not drawn)	89	8	24*	9	-8	42
CC1CCc2c(sc3ncn4c(SCC(=O)NCc5ccco5)nnc4c23)C1 (stereo not drawn)	102	-1	10*	11	0	88
O=S(=O)(CC(CN1CCCC1)N1CCCC1)c1ccc2ccccc2c1 (stereo not drawn)	3.5*	.	1.9*	-15	8	18*
Cc1ccc(C(C)C)c(OCC(=O)Nc2ccc3c(c2)nc(CN2CCCC2)n3C)c1	91	-3	81	.	.	25*
c1ccc(-c2nc(NCC3CCCO3)c3oc4ccccc4c3n2)cc1 (stereo not drawn)	110	-24	60	.	.	82
O=C(CCCCCCN1C(=O)c2ccccc2C1=O)N1CCC(c2ccccc2)C1 (stereo not drawn)	118	.	69	.	.	93
O=C(NCc1ccco1)c1cnn2c(C(F)(F)F)cc(-c3cccs3)nc12	86	-7	7.1*	2	-1	92
O=C(Nc1ccc2nc(-c3cccs3)[nH]c2c1)c1ccco1	102	-2	71	90*	4	113
O=C(Nc1ccc(-c2nc3ccccc3o2)c(O)c1)c1cc(-n2cnnc2)ccc1Cl	99	-9	21*	19	25	95
CN(C)c1nc(-c2ccccc2)c2cnn(Cc3ccccc3)c2n1	81	-5	19*	37	1	73
O=C(CSc1nc2ccccc2c(=O)n1NC(=O)Cc1ccccc1)NCCc1ccccc1	96	-6	57	.	.	101
Cc1nc(SCC(=O)NCc2ccco2)[nH]c(=O)c1C	98	5	73	.	.	85
CCOC(=O)C1=C(c2ccccc2)Nc2ncnn2C1c1ccc(OC)c(OC)c1OC (stereo not drawn)	.	4	.	.	.	.
Cc1cc(C)c2c(c1)-c1c(ssc1=S)C(C)(C)N2C(=O)CSc1nncn1C	74	7	13*	12	7	67
COc1ccc(-c2nnn(CC(=O)Nc3sc4c(c3C#N)CCCC4)n2)cc1	108	-2	6.8*	-5	-6	108
Cc1ccc(NCc2nnc(SC(C)C(=O)N/N=C/c3ccc(C)o3)n2-c2ccccc2)cc1 (stereo not drawn)	.	8	.	.	.	.
O=C(Nc1nnc(C2CC2)s1)c1ccncc1	104	-2	101	.	.	96
CC1CC(C)CN(C(=O)CSc2nnc(-c3ccc(F)cc3)o2)C1 (stereo not drawn)	97	5	100	1	-2	102
COc1cc(NC(=O)COc2cccc(OC)c2)cc(OC)c1	.	-2	47	1	0	90
SMILES	Lung fibro prol	E coli WT exp	H69AR inhibit	Ecoli tolC	Jurkat tox 60K	HUVEC prolif 384
CC1(C)CC2(CC(c3cccs3)c3cc(Cl)c(O)cc3O2)NC(=S)N1 (stereo not drawn)	.	10	.	.	.	.
COCCCn1c(SCC(=O)n2c(C)c(C)c3ccccc32)nnc1-c1ccoc1C	103	1	77	1	-5	99
CCOC(=O)c1c(NC(C)=O)sc2c1CCCNC2=O	91	-11	64	10	8	92
Cc1cc(C(=O)OCC(=O)N2CCN(c3ccccc3)CC2)c2ccccc2n1	93	-6	77	24	-3	90
O=C(Oc1cccc2ccccc12)c1ccco1	95	8	64	-16	-4	85
Cc1onc(-c2ccccc2Cl)c1C(=O)N1CCN(C(=O)c2ccco2)CC1	101	2	95	-8	1	95
CC1(C)Cc2c(sc3c4nnnn4c4nnnn4c23)CO1	93	-1	2.5*	-3	.	54
CCn1c(CSc2nnc(-c3ccc4c(c3)OCO4)o2)nc2cc(S(=O)(=O)N(C)C)ccc21	.	-11	.	9	4	.
COC(=O)C1=C(CSc2nc3ccccc3o2)NC(=O)NC1c1cc(C)ccc1C (stereo not drawn)	86	10	96	86*	10	67
O=c1c(Cc2ccc(Cl)cc2Cl)c(O)ccn1Cc1ccc(Cl)cc1	.	2	.	.	.	.
Cc1ccc(C(=O)N2CCN(c3ncnc4c3cnn4-c3ccccc3)CC2)cc1	99	.	21*	.	.	84
CC1CCc2sc3ncn4nc(C(=O)NCc5ccco5)nc4c3c2C1 (stereo not drawn)	94	-4	67	-5	0	89
CC1(C)Cc2c(sc(/N=C/N3CCCC3)c2C#N)C(C)(C)N1	97	.	93	.	.	94
CCn1ncc(C2=NOC(C(=O)Nc3c(C)n(C)n(-c4ccccc4)c3=O)C2)c1C (stereo not drawn)	101	5	98	-13	-16	49
N#C/C(=C(/O)CN1CCOCC1)c1nc(-c2ccccc2)cs1	96	-5	84	0	-8	102
CCN(CC)CCNS(=O)(=O)c1ccc(OC)c(Br)c1	.	-2	.	.	.	.
COc1ccc(OC)c(NS(=O)(=O)c2ccc(NC(C)=O)cc2)c1	93	7	34*	.	.	91
Cc1ccc(S(=O)(=O)N2CCCN(S(=O)(=O)c3ccc(C(F)(F)F)cc3)CC2)cc1	49*	-1	48	-3	4	60
Cc1cc(N2CCC(N(C)C3CCCC3)CC2)nc2cc(O)ccc12	66	6	1.1*	-2	2	76
CCOC(=O)c1[nH]c2c(c1C)C(=O)CC(c1ccc(OCC)c(OC)c1)C2 (stereo not drawn)	104	-3	83	-8	.	94
COc1cc(Cn2c(-c3nonc3N)nc3ccccc32)ccc1C	48*	-10	18*	-7	31*	40
COc1cccc(Oc2cn[nH]c2-c2ccc(OC)cc2O)c1	94	20	8.1*	97*	10	51
COc1ccccc1N1CCN(C(=O)c2cc(-c3ccc(C)cc3)on2)CC1	105	-12	96	86*	-7	106
CCOc1ccc2nc(NCCNC(=O)Nc3ccccc3)c(C#N)cc2c1	102	-6	28*	9	7	73
CCCCCCCCS(=O)c1sc2nc(C)cc(C)c2c1N (stereo not drawn)	96	6	94	.	.	97
CCCCn1c(=N)n(CC(O)COc2cccc(C)c2)c2ccccc21 (stereo not drawn)	70	29	1.6*	47	13	87
